Test [1] concerns the target T1, 5-hydroxytryptamine receptor 1D (Homo sapiens, UniProt P28221). As to the kind of experiment: In vitro receptor binding affinity for cloned human 5-hydroxytryptamine 1D receptor. The procedure, abridged: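 Radioligand binding assay in cell lines expressing the human 5-HT1D receptor; affinity reported as Ki values. Further procedural detail is referenced to earlier work.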

For test [2], the target named is T1, 5-hydroxytryptamine receptor 1D. As to the kind of experiment: Intrinsic activity for 5-hydroxytryptamine 1D receptor. It counts as functional. The procedure, abridged:
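Agonism measured as inhibition of forskolin-stimulated adenylyl cyclase in cell lines expressing the human 5-HT1D receptor.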

Test [3] has the same target. As to the kind of experiment: Ability to inhibit forskolin-stimulated adenylate cyclase in a cell line expressing human 5-hydroxytryptamine 1D receptor. It counts as functional.
Test [4] concerns the target T2, 5-hydroxytryptamine receptor 1A (Homo sapiens, UniProt P08908).
T2 sequence (P08908 whole entry): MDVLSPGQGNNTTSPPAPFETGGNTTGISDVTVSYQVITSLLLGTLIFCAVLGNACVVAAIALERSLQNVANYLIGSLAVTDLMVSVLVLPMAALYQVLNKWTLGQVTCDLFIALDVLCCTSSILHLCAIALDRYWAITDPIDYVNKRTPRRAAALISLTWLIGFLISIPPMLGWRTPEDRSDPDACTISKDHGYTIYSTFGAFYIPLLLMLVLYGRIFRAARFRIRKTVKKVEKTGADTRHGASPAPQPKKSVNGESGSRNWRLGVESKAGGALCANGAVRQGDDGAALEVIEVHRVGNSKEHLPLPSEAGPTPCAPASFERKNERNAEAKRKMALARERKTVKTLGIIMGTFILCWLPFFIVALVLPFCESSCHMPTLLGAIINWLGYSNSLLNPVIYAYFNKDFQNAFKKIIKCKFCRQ
Briefly: In vitro receptor binding affinity for cloned human 5-hydroxytryptamine 1A receptor.

In test [5] the target is 5-hydroxytryptamine receptor 1B (Homo sapiens, UniProt P28222). As to the kind of experiment: In vitro receptor binding affinity for cloned human 5-hydroxytryptamine 1B receptor.
Chain of 5-hydroxytryptamine receptor 1B (P28222 whole entry): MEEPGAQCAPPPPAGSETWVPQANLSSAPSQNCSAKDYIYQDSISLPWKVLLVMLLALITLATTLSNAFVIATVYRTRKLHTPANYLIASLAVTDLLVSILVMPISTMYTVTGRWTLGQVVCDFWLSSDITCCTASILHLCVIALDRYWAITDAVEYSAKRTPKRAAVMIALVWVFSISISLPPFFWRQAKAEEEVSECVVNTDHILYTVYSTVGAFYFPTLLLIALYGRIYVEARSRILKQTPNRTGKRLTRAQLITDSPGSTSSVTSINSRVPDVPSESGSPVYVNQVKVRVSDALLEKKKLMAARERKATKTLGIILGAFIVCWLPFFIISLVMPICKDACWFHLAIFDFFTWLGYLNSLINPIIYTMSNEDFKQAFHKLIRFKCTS

T1 sequence (P28221 whole entry): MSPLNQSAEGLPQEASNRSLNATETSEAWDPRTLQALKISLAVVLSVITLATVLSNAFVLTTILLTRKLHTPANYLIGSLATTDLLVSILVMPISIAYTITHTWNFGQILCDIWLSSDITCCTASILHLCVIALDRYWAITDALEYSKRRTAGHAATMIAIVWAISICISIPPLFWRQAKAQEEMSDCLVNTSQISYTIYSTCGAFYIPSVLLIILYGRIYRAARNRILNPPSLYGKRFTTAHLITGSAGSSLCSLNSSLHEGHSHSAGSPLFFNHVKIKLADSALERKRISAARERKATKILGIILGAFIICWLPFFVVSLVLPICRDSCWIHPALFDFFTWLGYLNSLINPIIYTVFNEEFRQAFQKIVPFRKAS

Regarding `CN(C)CCc1c[nH]c2ccc(C(C)(C)C)cc12`, in test [1], the inhibition constant Ki worked out at 0.44 nM.
Turning to `CC(C)c1ccc2[nH]cc(CCN)c2c1`, in test [1], the affinity, expressed as Ki, was 1.1 nM.
`CCCN(CCC)CCc1c[nH]c2ccc(C(C)(C)C)cc12` had a Ki in test [1] of 10.8 nM.
On to `CN(C)CCc1c[nH]c2ccc(Cn3cncn3)cc12`, for which, in test [2], the Emax is 97%.
In test [1], `CC(C)(C)c1ccc2[nH]cc(CCN)c2c1` yielded a Ki of 0.6 nM.
In test [1], `NCCc1c[nH]c2ccc(C3CCCCC3)cc12` showed an inhibition constant Ki of 3.4 nM.
As to `CNS(=O)(=O)Cc1ccc2[nH]cc(CCN(C)C)c2c1`, the Emax in test [2] turned out to be 93%.
Consider `CCCNCCc1c[nH]c2ccc(C(C)(C)C)cc12`, for which the affinity in test [1], expressed as Ki, was 6.2 nM.
As to `CNCCc1c[nH]c2ccc(C(C)(C)C)cc12`, the Ki in test [1] was 0.45 nM; in test [4], 6.1 nM; in test [5], 1.9 nM. The same compound came in with an EC50 in test [3] of 0.22 nM. For the same compound, in test [2], the Emax worked out at 100%.
`CNS(=O)(=O)CCc1ccc2[nH]cc(C3CCN(C)CC3)c2c1`: the figures for the Ki in test [1], in test [4] and in test [5] were 2.3 nM, 45 nM and 3.3 nM, respectively. For the same compound, the EC50 in test [3] stood at 1.6 nM. The compound further had an Emax in test [2] of 100%.
As for `NCCc1c[nH]c2ccc(C3CCCC3)cc12`, the inhibition constant Ki in test [1] was 1.7 nM.
Take `CN[C@@H]1CCc2[nH]c3ccc(C(N)=O)cc3c2C1` [FROVATRIPTAN]: the Ki in test [1] amounted to […]; in test [4], 62 nM.
In turn, `Cc1ccc2[nH]cc(CCN)c2c1` yielded a Ki in test [1] of 6.4 nM.
Regarding `CCc1ccc2[nH]cc(CCN)c2c1`, the affinity in test [1], expressed as Ki, was 3.7 nM. This Ki lies about 1.7-fold lower than the previous one.

What is called Ki is a measure of affinity in units of concentration, obtained from inhibition or displacement. Low readings indicate a stronger hold on the target, high ones a looser hold on the target. In general, Emax refers to the size of the effect at its maximum, as opposed to the concentration needed. The term EC50 denotes the concentration that produces a half-maximal response. A high value points to weaker potency.

(Values after ChEMBL document CHEMBL1132575 (J Med Chem, 1999).)
